From ChEMBL document CHEMBL3046408, “Disease control effect of strevertenes produced by Streptomyces psammoticus against tomato fusarium wilt” (J Agric Food Chem, 2011)
≈ marks a conversion by molar mass, not a printed value. Calls of active or inactive are those of the source. The calls are words filed in the database; no cut-off is given here.

Assays:
[1] = system: Aspergillus oryzae; test: Antifungal activity against Aspergillus oryzae assessed as complete growth inhibition after 1 to 3 days by CLSI M38-A method; type: functional
Summary of the method: (§1)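 Broth microdilution in 96-well plates following CLSI M38-A. Conidial suspensions were dispensed to a final (0.5-5) × 10^4 spores/mL, with compound at final 0.125 to 64 μg/mL. Plates were incubated at 28 °C for 1-3 days. MIC was read visually as the lowest concentration giving complete growth inhibition.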

[2] = system: Fusarium oxysporum f. sp. lycopersici; test: Antifungal activity against Fusarium oxysporum f.sp. lycopersici JCM 12575 in tomato plants assessed as inhibition of Fusarium wilt disease severity at 1 ug/mL measured after 10 days of inoculation under green house condition; type: functional, organism-based
Summary of the method: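 Greenhouse assay. F. oxysporum f.sp. lycopersici JCM 12575 was grown in Czapek Dox broth at 28 °C for 14 days, and the inoculum was 2 × 10^6 conidia/mL. Wounded tomato seedling roots were dipped for 10 min, potted, and soil-drenched with 5 mL of compound (1, 10, 100, 500 μg/mL); controls received sterile water. Plants spent 24 h in a 28 °C dew chamber, then went to the greenhouse. Disease severity was scored 0-5 at 10 days post-inoculation.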

[3] = system: Fusarium oxysporum f. sp. cucumerinum; test: Antifungal activity against Fusarium oxysporum f.sp. cucumerinum assessed as complete growth inhibition after 1 to 3 days by CLSI M38-A method; type: functional; summary of the method: as §1
[4] = system: Cercospora canescens; test: Antifungal activity against Cercospora canescens assessed as complete growth inhibition after 1 to 3 days by CLSI M38-A method; type: functional; summary of the method: as §1
[5] = system: Colletotrichum gloeosporioides; test: Antifungal activity against Colletotrichum gloeosporioides assessed as complete growth inhibition after 1 to 3 days by CLSI M38-A method; type: functional; summary of the method: as §1
[6] = system: Solanum lycopersicum; test: Phytotoxicity in Solanum lycopersicum (tomato) plants upto 500 ug/mL; type: organism-based; conditions: in vivo
[7] = system: Rhizoctonia solani; test: Antifungal activity against Rhizoctonia solani assessed as complete growth inhibition after 1 to 3 days by CLSI M38-A method; type: functional
Summary of the method: (§2)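 CLSI M38-A microdilution in 96-well plates, inoculated with mycelial-fragment suspensions at a final (0.5-5) × 10^4 fragments/mL. Compound was added at final concentrations from 0.125 to 64 μg/mL. After 1-3 days at 28 °C, MIC was scored by eye as the lowest concentration completely inhibiting growth.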

[8] = system: Fusarium oxysporum f. sp. lycopersici; test: Antifungal activity against Fusarium oxysporum f.sp. lycopersici assessed as complete growth inhibition after 1 to 3 days by CLSI M38-A method; type: functional; summary of the method: as §1
[9] = system: Sclerotinia sclerotiorum; test: Antifungal activity against Sclerotinia sclerotiorum assessed as complete growth inhibition after 1 to 3 days by CLSI M38-A method; type: functional; summary of the method: as §2
[10] = system: Colletotrichum coccodes; test: Antifungal activity against Colletotrichum cocodes assessed as complete growth inhibition after 1 to 3 days by CLSI M38-A method; type: functional; summary of the method: as §1
[11] = system: Ilyonectria destructans; test: Antifungal activity against Ilyonectria radicicola assessed as complete growth inhibition after 1 to 3 days by CLSI M38-A method; type: functional; summary of the method: as §1
[12] = system: Alternaria brassicicola; test: Antifungal activity against Alternaria brassicola assessed as complete growth inhibition after 1 to 3 days by CLSI M38-A method; type: functional; summary of the method: as §1
[13] = system: Diaporthe citri; test: Antifungal activity against Diaporthe citri assessed as complete growth inhibition after 1 to 3 days by CLSI M38-A method; type: functional
Summary of the method: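 Broth microdilution following CLSI M38-A. Mycelial-fragment suspension of the fungus at a final (0.5-5) × 10^4 fragments/mL. Antibiotic added to final concentrations of 0.125 to 64 μg/mL. Incubated at 28 °C for 1-3 days. Wells read visually; MIC is the lowest concentration giving complete growth inhibition.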

[14] = system: Alternaria mali; test: Antifungal activity against Alternaria mali assessed as complete growth inhibition after 1 to 3 days by CLSI M38-A method; type: functional; summary of the method: as §1
[15] = system: Colletotrichum orbiculare; test: Antifungal activity against Colletotrichum orbiculare assessed as complete growth inhibition after 1 to 3 days by CLSI M38-A method; type: functional; summary of the method: as §1

Row | Compound | MIC [1] | inhibition [2] | MIC [3] | MIC [4] | MIC [5] | Activity [6] | MIC [7] | MIC [8] | MIC [9] | MIC [10] | MIC [11] | MIC [12] | MIC [13] | MIC [14] | MIC [15]
1 | CC[C@H]1C(=O)O[C@H](C)[C@@H](C)/C=C/C=C/C=C/C=C/C=C/[C@@H](O)[C@H](C(=O)O)[C@H](O)C[C@H](O)CCC[C@H](O)C[C@H](O)C[C@@H]1O [STREVERTENE B] | 10 µg/mL (≈ 16.8 µM) | Active | 8 µg/mL (≈ 13.5 µM) | 32 µg/mL (≈ 53.8 µM) | 8 µg/mL (≈ 13.5 µM) | Non-toxic | > 64 µg/mL | 8 µg/mL (≈ 13.5 µM) | 8 µg/mL (≈ 13.5 µM) | 8 µg/mL (≈ 13.5 µM) | 16 µg/mL (≈ 26.9 µM) | > 64 µg/mL | 32 µg/mL (≈ 53.8 µM) | 16 µg/mL (≈ 26.9 µM) | 4 µg/mL (≈ 6.73 µM)
2 | C[C@H]1/C=C/C=C/C=C/C=C/C=C/[C@@H](O)[C@H](C(=O)O)[C@H](O)C[C@H](O)CCC[C@H](O)C[C@H](O)C[C@H](O)[C@@H](C)C(=O)O[C@@H]1C [STREVERTENE A] | 16 µg/mL (≈ 27.6 µM) | Active | 16 µg/mL (≈ 27.6 µM) | 16 µg/mL (≈ 27.6 µM) | 8 µg/mL (≈ 13.8 µM) | Non-toxic | > 64 µg/mL | 16 µg/mL (≈ 27.6 µM) | 8 µg/mL (≈ 13.8 µM) | 8 µg/mL (≈ 13.8 µM) | 16 µg/mL (≈ 27.6 µM) | > 64 µg/mL | 32 µg/mL (≈ 55.1 µM) | 16 µg/mL (≈ 27.6 µM) | 8 µg/mL (≈ 13.8 µM)
